# The source made the active and inactive calls. The rule behind the calls is not given here.
# Assays:
# [1] = target: T1, Toll-like receptor 9 (Mus musculus) (UniProt Q9EQU3); experiment: Inhibition of TLR9 in BALB/c mouse BMDM assessed as downregulation of CpG-stimulated IL-6 level at 5 ug/ml preincubated for 18 hrs followed by CpG challenge measured after 24 hrs by ELISA relative to control
# T1 sequence (whole entry): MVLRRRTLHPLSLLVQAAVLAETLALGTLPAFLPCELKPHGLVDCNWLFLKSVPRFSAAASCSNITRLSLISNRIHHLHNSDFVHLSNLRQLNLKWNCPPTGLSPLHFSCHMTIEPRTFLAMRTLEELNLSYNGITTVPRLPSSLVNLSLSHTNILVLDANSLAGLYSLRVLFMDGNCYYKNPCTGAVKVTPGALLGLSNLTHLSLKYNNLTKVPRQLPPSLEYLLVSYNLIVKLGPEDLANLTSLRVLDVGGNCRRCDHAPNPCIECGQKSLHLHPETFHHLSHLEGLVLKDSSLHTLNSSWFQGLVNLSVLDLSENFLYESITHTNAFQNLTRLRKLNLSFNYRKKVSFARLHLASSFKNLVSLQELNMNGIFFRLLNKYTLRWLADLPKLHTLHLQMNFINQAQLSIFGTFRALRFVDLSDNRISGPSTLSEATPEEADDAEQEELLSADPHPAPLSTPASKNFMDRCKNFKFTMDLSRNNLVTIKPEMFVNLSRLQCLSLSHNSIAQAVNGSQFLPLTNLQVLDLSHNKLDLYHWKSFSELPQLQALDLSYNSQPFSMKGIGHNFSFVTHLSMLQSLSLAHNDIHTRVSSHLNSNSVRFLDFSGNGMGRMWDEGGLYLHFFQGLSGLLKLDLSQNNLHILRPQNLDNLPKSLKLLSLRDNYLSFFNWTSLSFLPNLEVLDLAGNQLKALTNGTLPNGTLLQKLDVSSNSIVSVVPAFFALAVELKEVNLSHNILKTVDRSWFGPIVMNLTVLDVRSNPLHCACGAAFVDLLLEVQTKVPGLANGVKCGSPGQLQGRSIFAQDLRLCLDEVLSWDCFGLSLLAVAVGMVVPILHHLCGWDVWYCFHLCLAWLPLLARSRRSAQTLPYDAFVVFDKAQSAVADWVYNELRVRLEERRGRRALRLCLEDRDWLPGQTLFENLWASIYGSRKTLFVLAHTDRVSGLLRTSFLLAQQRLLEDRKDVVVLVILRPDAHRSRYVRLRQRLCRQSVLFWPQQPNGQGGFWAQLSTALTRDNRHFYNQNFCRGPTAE
# How it was run: (§1)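 BALB/c male bone marrow macrophages were differentiated 7 days with L929 supernatant (≥99% CD11b+/F4/80+). Cells were plated at 2 × 10^5/well in triplicate, rested overnight, and given compounds at 5 μg/mL for 18 h. They were then stimulated with 100 ng/mL S. minnesota LPS, 10 ng/mL Pam3CSK4 (BLP) or 0.01 μM CpG for 24 h. Supernatant IL-12p40 and IL-6 were measured by ELISA (sensitivity 16 pg/mL).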
# [2] = target: T1, Toll-like receptor 9 (Mus musculus); experiment: Inhibition of TLR9 in BALB/c mouse BMDM assessed as downregulation of CpG-stimulated IL-12p40 level at 5 ug/ml preincubated for 18 hrs followed by CpG challenge measured after 24 hrs by ELISA relative to control; how it was run: as §1
# TLR2/TLR6 (Mus musculus) [3] = target: T2, TLR2/TLR6 (Mus musculus) (UniProt Q9QUN7+Q9EPW9); experiment: Inhibition of TLR2/6 in BALB/c mouse BMDM assessed as downregulation of BLP-stimulated IL-6 level at 5 ug/ml preincubated for 18 hrs followed by BLP challenge measured after 24 hrs by ELISA relative to control; assay type: protein-complex assay; how it was run: as §1
# TLR2/TLR6 (Mus musculus) [4] = target: T2, TLR2/TLR6 (Mus musculus); experiment: Inhibition of TLR2/6 in BALB/c mouse BMDM assessed as downregulation of BLP-stimulated IL-12p40 level at 5 ug/ml preincubated for 18 hrs followed by BLP challenge measured after 24 hrs by ELISA relative to control; assay type: protein-complex assay; how it was run: as §1
# [5] = target: T3, Toll-like receptor 4 (Mus musculus) (UniProt Q9QUK6); experiment: Inhibition of TLR4 in BALB/c mouse BMDM assessed as downregulation of LPS-stimulated IL-6 level at 5 ug/ml preincubated for 18 hrs followed by LPS challenge measured after 24 hrs by ELISA relative to control; how it was run: as §1
# T3 sequence (whole entry): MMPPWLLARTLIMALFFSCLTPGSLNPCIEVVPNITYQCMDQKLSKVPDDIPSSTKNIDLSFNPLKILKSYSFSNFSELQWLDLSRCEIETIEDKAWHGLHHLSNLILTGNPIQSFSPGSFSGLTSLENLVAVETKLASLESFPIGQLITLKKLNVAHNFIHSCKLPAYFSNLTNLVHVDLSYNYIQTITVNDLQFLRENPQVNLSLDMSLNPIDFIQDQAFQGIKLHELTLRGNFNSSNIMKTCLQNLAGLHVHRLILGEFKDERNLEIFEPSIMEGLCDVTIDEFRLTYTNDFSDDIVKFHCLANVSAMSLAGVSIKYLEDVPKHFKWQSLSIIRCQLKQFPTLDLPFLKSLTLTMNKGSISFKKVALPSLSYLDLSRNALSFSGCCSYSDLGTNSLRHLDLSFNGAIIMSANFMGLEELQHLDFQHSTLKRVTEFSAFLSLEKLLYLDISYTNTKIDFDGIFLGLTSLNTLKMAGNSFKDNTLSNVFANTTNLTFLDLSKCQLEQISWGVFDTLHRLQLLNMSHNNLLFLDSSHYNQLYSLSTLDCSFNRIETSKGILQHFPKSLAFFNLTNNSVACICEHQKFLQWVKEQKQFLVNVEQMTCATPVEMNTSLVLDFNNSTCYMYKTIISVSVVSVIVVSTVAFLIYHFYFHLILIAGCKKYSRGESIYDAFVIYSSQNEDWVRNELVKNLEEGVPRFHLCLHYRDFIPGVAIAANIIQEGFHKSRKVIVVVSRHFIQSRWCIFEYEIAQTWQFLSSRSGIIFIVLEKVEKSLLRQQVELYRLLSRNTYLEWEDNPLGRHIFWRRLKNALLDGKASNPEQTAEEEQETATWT
# [6] = target: T3, Toll-like receptor 4 (Mus musculus); experiment: Inhibition of TLR4 in BALB/c mouse BMDM assessed as downregulation of LPS-stimulated IL-12p40 level at 5 ug/ml preincubated for 18 hrs followed by LPS challenge measured after 24 hrs by ELISA relative to control; how it was run: as §1
inhibition [1],inhibition [2],inhibition (TLR2/TLR6 (Mus musculus) [3]),inhibition (TLR2/TLR6 (Mus musculus) [4]),inhibition [5],inhibition [6],Structure (SMILES)
inactive,inactive,inactive,inactive,inactive,inactive,O=[N+]([O-])c1ccc(CS(=O)(=O)NCCN2CCCC2)cc1
Active,Active,inactive,inactive,Active,inactive,O=S(=O)(CCN1CCCC1)NCc1ccc(F)cc1
inactive,inactive,inactive,inactive,inactive,inactive,O=S(=O)(CCCN1CCCC1)Cc1ccc(Br)cc1
inactive,inactive,inactive,inactive,inactive,inactive,O=S(=O)(Cc1ccc(Br)cc1)NCCN1CCOCC1
inactive,inactive,inactive,inactive,inactive,inactive,CN(C)CCS(=O)(=O)NCc1ccc(Br)cc1
inactive,inactive,inactive,inactive,inactive,inactive,CN(C)CCCNC(=O)Cc1ccccc1
inactive,inactive,inactive,inactive,inactive,inactive,Cc1ccc(CS(=O)(=O)CCC[N+](C)(C)C)cc1
inactive,inactive,inactive,inactive,inactive,Active,CN(C)CCS(=O)(=O)Nc1ccccc1
inactive,inactive,Active,inactive,inactive,inactive,CN(C)CCCNS(=O)(=O)Cc1ccc([N+](=O)[O-])cc1
inactive,inactive,inactive,inactive,inactive,inactive,CN1CCN(CCS(=O)(=O)c2ccccc2)CC1
inactive,inactive,inactive,Active,inactive,inactive,CC(C)(C)NCCS(=O)(=O)c1ccccc1
Active,inactive,inactive,Active,inactive,Active,COc1cccc(C(=O)NCCN2CCCC2)c1
Active,Active,Active,inactive,Active,inactive,O=S(=O)(CCN1CCOCC1)NCc1ccc(F)cc1
inactive,inactive,inactive,inactive,inactive,Active,O=S(=O)(CCN1CCCC1)Nc1ccc(F)cc1
inactive,inactive,inactive,inactive,inactive,inactive,CN(C)CCNS(=O)(=O)Cc1ccc2ccccc2c1
inactive,inactive,inactive,inactive,inactive,inactive,Cc1ccc(CP(=O)(O)OCCN(C)C)cc1
inactive,inactive,inactive,inactive,inactive,inactive,CN(C)CCOP(=O)(O)Cc1ccc(Br)cc1
inactive,inactive,inactive,inactive,inactive,inactive,O=S(=O)(CCN1CCOCC1)Cc1cccc(F)c1
inactive,inactive,inactive,inactive,inactive,inactive,CN(C)CCCNS(=O)(=O)Cc1ccc(Br)cc1
Active,Active,inactive,Active,Active,inactive,O=S(=O)(Cc1ccc2ccccc2c1)NCCN1CCOCC1
inactive,inactive,inactive,inactive,inactive,inactive,CN(C)CCS(=O)(=O)NCc1ccccc1
inactive,inactive,inactive,inactive,inactive,inactive,O=S(=O)(CCN1CCOCC1)NCc1ccccc1
inactive,inactive,inactive,inactive,Active,inactive,O=S(=O)(CCN1CCOCC1)Cc1ccc(F)cc1
inactive,inactive,inactive,inactive,inactive,inactive,CN(C)CCN(C)CCS(=O)(=O)Cc1cccc(F)c1

# — ChEMBL document CHEMBL3108700, “Designing anti-inflammatory drugs from parasitic worms: a synthetic small molecule analogue of the Acanthocheilonema viteae product ES-62 prevents development of collagen-induced arthritis” (J Med Chem, 2013)
